PKD1 inh: blocks activity of human protein kinase D1 | 200,000 compounds, 0.056% hits | AID 797 | Q15139 | inhibition, % (concentration not given with the values) | PKD1 kinase fluorescence polarization assay
Target sequence (Q15139 whole entry, looked up): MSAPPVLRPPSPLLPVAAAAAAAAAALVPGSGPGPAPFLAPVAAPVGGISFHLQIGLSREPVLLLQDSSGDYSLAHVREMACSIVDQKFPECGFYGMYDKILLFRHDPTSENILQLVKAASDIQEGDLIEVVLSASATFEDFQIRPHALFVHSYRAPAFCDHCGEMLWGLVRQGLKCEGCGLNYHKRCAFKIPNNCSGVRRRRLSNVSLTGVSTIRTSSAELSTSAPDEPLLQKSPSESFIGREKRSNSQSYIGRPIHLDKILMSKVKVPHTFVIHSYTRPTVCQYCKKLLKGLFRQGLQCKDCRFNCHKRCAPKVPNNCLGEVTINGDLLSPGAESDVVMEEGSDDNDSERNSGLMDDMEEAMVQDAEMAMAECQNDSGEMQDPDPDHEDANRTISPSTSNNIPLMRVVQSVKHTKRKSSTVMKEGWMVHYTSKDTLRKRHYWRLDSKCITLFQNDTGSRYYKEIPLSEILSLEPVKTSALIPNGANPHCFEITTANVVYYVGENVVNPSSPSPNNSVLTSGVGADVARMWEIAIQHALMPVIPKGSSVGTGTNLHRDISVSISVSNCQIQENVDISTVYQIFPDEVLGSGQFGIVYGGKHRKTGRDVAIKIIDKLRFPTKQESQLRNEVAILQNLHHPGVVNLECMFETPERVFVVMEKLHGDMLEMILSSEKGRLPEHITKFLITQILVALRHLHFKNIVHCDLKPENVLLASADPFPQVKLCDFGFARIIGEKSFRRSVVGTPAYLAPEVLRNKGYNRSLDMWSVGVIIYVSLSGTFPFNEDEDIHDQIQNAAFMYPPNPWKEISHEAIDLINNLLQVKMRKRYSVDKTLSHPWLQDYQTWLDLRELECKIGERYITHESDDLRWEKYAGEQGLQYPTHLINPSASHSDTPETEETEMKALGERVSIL
Arbovirus inh: arbovirus infection inhibition; inhibition, % at 10 µM; arbovirus infection cell-based antiviral screen; 200,000 compounds, 0.37% hits; in the data active = inhibition above about 30%
Lmaj promast: reduces viability of Leishmania major promastigotes. inhibition, % at 10 µM. 200,000 compounds, 9% hits. AID 1063. resazurin fluorescence viability;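 also: promastigotes grown with compound for 44 hours at 28 °C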
Rad51 HR inh: Rad51 (human) homologous recombination inhibition. Q06609. hRad51 DNA strand exchange, fluorescence dequenching. inhibition, % at 10 µM. 200,000 compounds, 0.085% hits. AID 1385;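 active = inhibition above 40% at the single screening dose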;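 also: 0% = DMSO control wells and 100% = blanks with heterologous ssDNA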
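Test system: preformed human Rad51 ssDNA filaments. Compound dosing: single dose, 10 µM final compound. Incubation: filaments 15 min 37 °C, then compound 30 min. Technique: FRET fluorescence dequenching, excitation 485 nm, emission 520 nm. Read-out basis: percent inhibition from fluorescence, normalised to plate control and blank means. Benchmarks: plate controls and plate blanks.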
CHOP inhibitor: blocks CHOP induction under ER stress; CHO-K1 CHOP-promoter luciferase, tunicamycin-induced, 15-18 h; inhibition, % at 10 µM; AID 2732; 220,000 compounds, 3.8% hits;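 active = compounds that reduced the stress-induced luciferase reporter signal by more than about 70% of percent inhibition, limit read from the data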;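 also: 0% = tunicamycin plus vehicle and 100% = wells without tunicamycin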
Wee1 degr inh: blocks degradation of human Wee1 kinase | 220,000 compounds, 1.2% hits | reporter increase, % at 5 µM | P30291 | HeLa Luc-Wee1K328M stability, luciferase luminescence; 100% = proteasome inhibitor MG132 effect | AID 1321;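 active = activation above the mean of all tested compounds plus 3 SD, set per screening run, cut at about 8.8% in these data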;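 also: cells exposed to compound for 20 h before luminescence read; 0% = DMSO alone and 100% = MG132 at 30 µM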
An asterisk follows results filed as active; . = no result shown. Shown are actives, neighbours in structure and some others; about 12% of the full set was active somewhere. Rule as the data show it, unless noted: active = inhibition above about 50%; inactive = the rest.

SMILES	PKD1 inh	Arbovirus inh	Lmaj promast	Rad51 HR inh	CHOP inhibitor	Wee1 degr inh
Cc1noc(C)c1C(=O)OCC(=O)NC(=O)NC12CC3CC(CC(C3)C1)C2	2	3	7	-2	81*	-2
O=C(Oc1c(CN2CCOCC2)cc(Cl)c2cccnc12)c1ccc(F)cc1	5	-10	100*	-3	41	-2
Cc1ccc(S(=O)(=O)N2CCCCC2)cc1NC(=O)COC(=O)c1ccccc1F	-6	-2	4	-110	-2	7
COc1cc(C(=O)OC(C)C(=O)Nc2ccc3c(c2)OCO3)ccc1OCc1c(C)noc1C (configuration not stated)	-12	-9	-1	5	-13	-1
O=c1oc(-c2cccs2)nc2scc(-c3cccs3)c12	-7	71*	-6	.	28	3
c1ccc(-c2ncc3c(ccc4ccccc43)n2)cc1	-4	-10	-6	11	80*	-3
NNC(=O)CCCNc1ncc(C(F)(F)F)cc1Cl	0	-8	1	6	35	-3
Cc1cc(NC(=O)Nc2ccccc2F)ccc1Br	6	6	1	.	23	5
COc1ccccc1-c1nnc(Sc2nc([N+](=O)[O-])nn2C)o1	0	4	97*	0	-69	2
O=C(N/N=C/c1ccc(F)cc1)c1sccc1OCc1ccc(F)cc1	-12	-28	88*	0	-25	0
O=C(Nc1ccc(N2CCOCC2)cc1)c1cccc(S(=O)(=O)N2CCCCC2)c1	-3	-9	98*	.	22	-1
CCN1CCN(c2nc3ccccc3nc2C(C#N)C(=O)OC2CCCCC2)CC1 (configuration not stated)	-12	-1	85*	-8	-26	-2
COc1ccccc1NC(=O)CSC1=NCCN1	-15	3	-3	.	-20	-2
O=C(Nc1ncn[nH]1)c1cccc(S(=O)(=O)N2CCOCC2)c1	6	3	5	1	38	0
CC(Oc1ccccc1F)C(=O)Nc1ccc2ccccc2c1 (configuration not stated)	-9	17	-1	-5	88*	9.3*
CC(C)n1c(Nc2ccccc2)nc2ccccc21	0	-4	9	-9	4	1
COc1ccc(NCc2ccc3c(c2)OCO3)cc1Cl	-8	-8	84*	6	5	3
COc1ccc(CNCC(O)COCc2cccs2)cc1 (configuration not stated)	-4	11	88*	-1	27	4
COc1cccc(CC2(CO)CCCN(Cc3cc(F)ccc3-n3cccn3)C2)c1 (configuration not stated)	5	-7	10	-29	-3	-2
COc1cc(C(=O)N2CCc3ccccc32)ccc1OCc1c(C)noc1C	.	.	.	-1	7	1
NC(=O)Nc1ccc(C(=O)OCC(=O)Nc2ccc(Cl)cn2)cc1	.	.	.	2	16	2
CCC[C@@H]1CCCO[C@@](C(=O)NCc2cc(C)n(C)n2)(C(F)(F)F)C1	.	.	.	-6	.	.
CC12CCC(C/C1=N/OC(=O)c1cccc([N+](=O)[O-])c1)C2(C)C (configuration not stated)	8	0	5	1	-4	7
COc1ccccc1Oc1ccc(S(=O)(=O)N2CCCC2)cc1	-4	-1	99*	.	13	5
O=C1CC(c2ccco2)Cc2nc(N3CCN(Cc4ccc5c(c4)OCO5)CC3)ncc21 (configuration not stated)	0	3	75*	-2	27	-1
SMILES	PKD1 inh	Arbovirus inh	Lmaj promast	Rad51 HR inh	CHOP inhibitor	Wee1 degr inh
C1=CCC(CN2CCNCC2)CC1 (configuration not stated)	0	9	-4	-1	-16	-1
COc1ccc(OC)c2[nH]c(=O)c(CCNC(=O)Cc3cccs3)cc12	-7	-2	-4	-7	-11	3
CN1N=C(C(=O)Nc2ccc3c(c2)CCC3)CCC1=O	-2	3	-2	5	-6	3
CC(C)CN1C(=O)c2ccccc2C1(O)Cc1ccccc1 (configuration not stated)	-8	-5	6	1	60	4
O=C(COC(=O)[C@@H]1CC(O)CN1S(=O)(=O)c1ccc2c(c1)OCCO2)Nc1ccccc1F (some centres not stated)	-1	11	-10	4	-14	-1
CCc1nnc(NC(=O)CSc2nc(-c3ccccc3)nc3ccccc23)s1	-7	-7	-4	6	90*	0
CCc1ccc(NC(=O)CSc2nc3ccccc3c(=O)n2CCCN2CCC(C)CC2)cc1	1	-23	77*	0	-7	2
